Reference: ChEMBL document CHEMBL4373647, “Design, synthesis, and antimicrobial evaluation of 1,4-dihydroindeno[1,2-c]pyrazole tethered carbohydrazide hybrids: exploring their in silico ADMET, ergosterol inhibition and ROS inducing potential” (Medchemcomm, 2019)
In brackets after ≈: the same amount, converted by molar mass. Activity calls are given as the source filed them. The rule behind the calls is not given here.

Assays:
Type in all cases: functional
Micrococcus luteus [1] = test: Antibacterial activity against Micrococcus luteus MTCC 2470 assessed as inhibition of bacterial growth incubated for 24 hrs by agar well diffusion method; conditions: MTCC 2470, 24 h
How it was run: (§1)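 Strains from MTCC; inoculum at 0.5 McFarland spread on Mueller-Hinton agar; 6 mm wells loaded with compound over 125–0.97 µg/mL; ciprofloxacin positive control (same range), DMSO negative control. Plates held 24 h at 37 °C; MIC taken as lowest concentration giving a clear inhibition zone. Triplicate runs, mean MIC reported.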

Staphylococcus aureus [2] = test: Antibacterial activity against Staphylococcus aureus MTCC 96 assessed as inhibition of bacterial growth incubated for 24 hrs by agar well diffusion method; conditions: MTCC 96, 24 h; how it was run: as §1
Staphylococcus aureus [3] = test: Antibacterial activity against Staphylococcus aureus MLS-16 MTCC 2940 assessed as inhibition of bacterial growth incubated for 24 hrs by agar well diffusion method; conditions: MLS-16 MTCC 2940, 24 h; how it was run: as §1
Bacillus subtilis [4] = test: Antibacterial activity against Bacillus subtilis MTCC 121 assessed as inhibition of bacterial growth incubated for 24 hrs by agar well diffusion method; conditions: MTCC 121, 24 h; how it was run: as §1
Escherichia coli [5] = test: Antibacterial activity against Escherichia coli MTCC 739 assessed as inhibition of bacterial growth incubated for 24 hrs by agar well diffusion method; conditions: MTCC 739, 24 h; how it was run: as §1
Pseudomonas aeruginosa [6] = test: Antibacterial activity against Pseudomonas aeruginosa MTCC 2453 assessed as inhibition of bacterial growth incubated for 24 hrs by agar well diffusion method; conditions: MTCC 2453, 24 h; how it was run: as §1
Raoultella planticola [7] = test: Antibacterial activity against Klebsiella planticola MTCC 530 assessed as inhibition of bacterial growth incubated for 24 hrs by agar well diffusion method; conditions: MTCC 530, 24 h; how it was run: as §1
Candida albicans = test: Antifungal activity against Candida albicans MTCC 3017 assessed as inhibition of fungal growth incubated for 24 hrs by agar well diffusion method
How it was run: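 Candida strains from MTCC, pre-cultured and spread on Mueller Hinton agar. Wells received compound dissolved in 10% DMSO, 125–0.97 µg/mL; miconazole standard over the same range, DMSO negative control. After 24 h at 37 °C, MIC was read as the lowest concentration giving an inhibition zone. Duplicate experiments, means given.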

Micrococcus luteus [8] = test: Bactericidal activity against Micrococcus luteus MTCC 2470 assessed as bacterial killing incubated for 24 hrs; conditions: MTCC 2470, 24 h
How it was run: (§2)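 Broth tube assay: compound at 0–125 µg/mL in Mueller Hinton broth, overnight culture added to 0.5 McFarland (1.5 × 10^8 cfu/mL), held 24 h at 37 °C. 10 µL from each tube plated on Mueller Hinton agar. MBC is the lowest concentration that kills the strain. Duplicates, means reported.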

Staphylococcus aureus [9] = test: Bactericidal activity against Staphylococcus aureus MTCC 96 assessed as bacterial killing incubated for 24 hrs; conditions: MTCC 96, 24 h; how it was run: as §2
Staphylococcus aureus [10] = test: Bactericidal activity against Staphylococcus aureus MLS-16 MTCC 2940 assessed as bacterial killing incubated for 24 hrs; conditions: MLS-16 MTCC 2940, 24 h; how it was run: as §2
Bacillus subtilis [11] = test: Bactericidal activity against Bacillus subtilis MTCC 121 assessed as bacterial killing incubated for 24 hrs; conditions: MTCC 121, 24 h; how it was run: as §2
Escherichia coli [12] = test: Bactericidal activity against Escherichia coli MTCC 739 assessed as bacterial killing incubated for 24 hrs; conditions: MTCC 739, 24 h; how it was run: as §2
Pseudomonas aeruginosa [13] = test: Bactericidal activity against Pseudomonas aeruginosa MTCC 2453 assessed as bacterial killing incubated for 24 hrs; conditions: MTCC 2453, 24 h; how it was run: as §2
Raoultella planticola [14] = test: Bactericidal activity against Klebsiella planticola MTCC 530 assessed as bacterial killing incubated for 24 hrs; conditions: MTCC 530, 24 h; how it was run: as §2

For O=C(O)c1cn(C2CC2)c2cc(N3CCNCC3)c(F)cc2c1=O [CIPROFLOXACIN], the MIC (Micrococcus luteus [1]) was 0.9 µg/mL (≈ 2.72 µM), the MIC (Staphylococcus aureus [2]) was 0.9 µg/mL (≈ 2.72 µM) and the MIC (Staphylococcus aureus [3]) was 0.9 µg/mL (≈ 2.72 µM). The MIC (Bacillus subtilis [4]) was 0.9 µg/mL (≈ 2.72 µM), the MIC (Escherichia coli [5]) was 0.9 µg/mL (≈ 2.72 µM) and the MIC (Pseudomonas aeruginosa [6]) was 0.9 µg/mL (≈ 2.72 µM). The MIC (Raoultella planticola [7]) was 0.9 µg/mL (≈ 2.72 µM), the MIC (Candida albicans) was “inactive” and the MBC (Micrococcus luteus [8]) was 1.9 µg/mL (≈ 5.73 µM). For the same molecule, the MBC (Staphylococcus aureus [9]) was 1.9 µg/mL (≈ 5.73 µM), the MBC (Staphylococcus aureus [10]) was 1.9 µg/mL (≈ 5.73 µM) and the MBC (Bacillus subtilis [11]) was 1.9 µg/mL (≈ 5.73 µM). It also gave an MBC (Escherichia coli [12]) of 1.9 µg/mL (≈ 5.73 µM), an MBC (Pseudomonas aeruginosa [13]) of 1.9 µg/mL (≈ 5.73 µM) and an MBC (Raoultella planticola [14]) of 1.9 µg/mL (≈ 5.73 µM).
COc1ccc2c(c1)Cc1c(C(=O)N/N=C/c3ccc(Cl)cc3)n[nH]c1-2 gave an MIC (Micrococcus luteus [1]) of 3.9 µg/mL (≈ 10.6 µM), an MIC (Staphylococcus aureus [2]) of 3.9 µg/mL (≈ 10.6 µM) and an MIC (Staphylococcus aureus [3]) of 7.8 µg/mL (≈ 21.3 µM). The MIC (Bacillus subtilis [4]) was 7.8 µg/mL (≈ 21.3 µM), the MIC (Escherichia coli [5]) was 3.9 µg/mL (≈ 10.6 µM) and the MIC (Pseudomonas aeruginosa [6]) was > 125 µg/mL. The MIC (Raoultella planticola [7]) was > 125 µg/mL and the MIC (Candida albicans; MTCC 3017, 24 h) was > 125 µg/mL.
For O=C(N/N=C/c1ccc(Cl)cc1)c1n[nH]c2c1Cc1cc(F)ccc1-2, the MIC (Micrococcus luteus [1]) was > 125 µg/mL, the MIC (Staphylococcus aureus [2]) was 15.6 µg/mL (≈ 44 µM) and the MIC (Staphylococcus aureus [3]) was 15.6 µg/mL (≈ 44 µM). The MIC (Bacillus subtilis [4]) was 7.8 µg/mL (≈ 22 µM), the MIC (Escherichia coli [5]) was > 125 µg/mL and the MIC (Pseudomonas aeruginosa [6]) was > 125 µg/mL. The MIC (Raoultella planticola [7]) was > 125 µg/mL and the MIC (Candida albicans; MTCC 3017, 24 h) was > 125 µg/mL.
COc1ccc2c(c1)Cc1c(C(=O)N/N=C/c3ccc(OC)c(OC)c3)n[nH]c1-2 gave an MIC (Micrococcus luteus [1]) of 3.9 µg/mL (≈ 9.94 µM), an MIC (Staphylococcus aureus [2]) of 3.9 µg/mL (≈ 9.94 µM) and an MIC (Staphylococcus aureus [3]) of 7.8 µg/mL (≈ 19.9 µM). The MIC (Bacillus subtilis [4]) was 7.8 µg/mL (≈ 19.9 µM), the MIC (Escherichia coli [5]) was > 125 µg/mL and the MIC (Pseudomonas aeruginosa [6]) was > 125 µg/mL. The MIC (Raoultella planticola [7]) was > 125 µg/mL and the MIC (Candida albicans; MTCC 3017, 24 h) was > 125 µg/mL.
With COc1ccc(/C=N/NC(=O)c2n[nH]c3c2Cc2ccccc2-3)cc1OC the MIC (Micrococcus luteus [1]) was > 125 µg/mL, the MIC (Staphylococcus aureus [2]) was > 125 µg/mL and the MIC (Staphylococcus aureus [3]) was > 125 µg/mL. The MIC (Bacillus subtilis [4]) was > 125 µg/mL, the MIC (Escherichia coli [5]) was > 125 µg/mL and the MIC (Pseudomonas aeruginosa [6]) was > 125 µg/mL. The MIC (Raoultella planticola [7]) was > 125 µg/mL and the MIC (Candida albicans; MTCC 3017, 24 h) was > 125 µg/mL.
For COc1ccc2c(c1)Cc1c(C(=O)N/N=C/c3cc(OC)c(OC)c(OC)c3)n[nH]c1-2, the MIC (Micrococcus luteus [1]) was 3.9 µg/mL (≈ 9.23 µM), the MIC (Staphylococcus aureus [2]) was 15.6 µg/mL (≈ 36.9 µM) and the MIC (Staphylococcus aureus [3]) was 7.8 µg/mL (≈ 18.5 µM). For the same molecule, the MIC (Bacillus subtilis [4]) was 3.9 µg/mL (≈ 9.23 µM), the MIC (Escherichia coli [5]) was > 125 µg/mL and the MIC (Pseudomonas aeruginosa [6]) was > 125 µg/mL. For the same molecule, the MIC (Raoultella planticola [7]) was > 125 µg/mL and the MIC (Candida albicans; MTCC 3017, 24 h) was > 125 µg/mL.
With O=C(N/N=C/c1c(F)cc(F)cc1F)c1n[nH]c2c1Cc1ccccc1-2 the MIC (Micrococcus luteus [1]) was > 125 µg/mL, the MIC (Staphylococcus aureus [2]) was > 125 µg/mL and the MIC (Staphylococcus aureus [3]) was > 125 µg/mL. The MIC (Bacillus subtilis [4]) was 15.6 µg/mL (≈ 43.8 µM), the MIC (Escherichia coli [5]) was > 125 µg/mL and the MIC (Pseudomonas aeruginosa [6]) was > 125 µg/mL. For the same molecule, the MIC (Raoultella planticola [7]) was > 125 µg/mL and the MIC (Candida albicans; MTCC 3017, 24 h) was > 125 µg/mL.
In the case of COc1cc(/C=N/NC(=O)c2n[nH]c3c2Cc2ccccc2-3)cc(OC)c1OC, the MIC (Micrococcus luteus [1]) is reported as > 125 µg/mL, the MIC (Staphylococcus aureus [2]) is reported as 15.6 µg/mL (≈ 39.8 µM) and the MIC (Staphylococcus aureus [3]) is reported as 15.6 µg/mL (≈ 39.8 µM). For the same molecule, the MIC (Bacillus subtilis [4]) was 7.8 µg/mL (≈ 19.9 µM), the MIC (Escherichia coli [5]) was > 125 µg/mL and the MIC (Pseudomonas aeruginosa [6]) was > 125 µg/mL. The MIC (Raoultella planticola [7]) was > 125 µg/mL and the MIC (Candida albicans; MTCC 3017, 24 h) was > 125 µg/mL.
COc1ccc(/C=N/NC(=O)c2n[nH]c3c2Cc2cc(F)ccc2-3)cc1OC was tested, and the MIC (Micrococcus luteus [1]) was > 125 µg/mL, the MIC (Staphylococcus aureus [2]) was > 125 µg/mL and the MIC (Staphylococcus aureus [3]) was 3.9 µg/mL (≈ 10.3 µM). The MIC (Bacillus subtilis [4]) was > 125 µg/mL, the MIC (Escherichia coli [5]) was > 125 µg/mL and the MIC (Pseudomonas aeruginosa [6]) was > 125 µg/mL. For the same molecule, the MIC (Raoultella planticola [7]) was > 125 µg/mL and the MIC (Candida albicans; MTCC 3017, 24 h) was > 125 µg/mL.
